Measured values reported in ChEMBL document CHEMBL1165977, “Novel analogues of Istaroxime, a potent inhibitor of Na(+),K(+)-ATPase: Synthesis, structure-activity relationship and 3D-quantitative structure-activity relationship of derivatives at position 6 on the androstane scaffold” (Bioorg Med Chem, 2010).

Columns and labels:
[1] = Inhibition of dog kidney Na+K+-ATPase assessed as hydrolysis of [32P]ATP; parameters: species or system Canis lupus familiaris
In short: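 Dog kidney Na+,K+-ATPase, isolated and purified by the Jørgensen method. Enzyme activity was read as % hydrolysis of 32P-ATP with versus without test compound. IC50 was obtained by nonlinear least-squares curve fitting, as the mean of two or three experiments.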

Cavia porcellus [2] = test: Toxicity in guinea pig assessed as death at 0.16 ml/min, iv up to 90 mins; format: organism-based; conditions: in vivo, 1.5 h
In short: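 Anesthetized guinea pigs with a jugular vein cannula and an intubated trachea for spontaneous respiration. After stabilization, drug was infused iv at 0.16 mL/min until death or for up to 90 min. Vehicle was DMSO diluted in physiological solution to 1% DMSO final. Read-out was +dP/dt_max. ED80 (dose raising +dP/dt_max by 80%) came from the dose–response, and the doses giving maximum inotropy and death were recorded, giving the lethal dose/ED80 ratio.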

Cavia porcellus [3] = species: Cavia porcellus; test: Positive inotropic activity in electrically driven guinea pig atria assessed as maximal concentration required to increase in […]; format: functional
Cavia porcellus [4] = test: Positive inotropic activity in guinea pig atria assessed as increase in […] at 0.16 ml/min, iv; format: functional
Cavia porcellus [5] = test: Positive inotropic activity in iv dosed guinea pig atria assessed as concentration required to increase in […]; format: functional

Structure (SMILES)	IC50 [1]	Activity (Cavia porcellus [2])	Activity (Cavia porcellus [3])	Emax (Cavia porcellus [4])	ED80 (Cavia porcellus [5])
C[C@]12CC/C(=N\OCCN)C[C@@H]1[C@@H](C(=O)O)C[C@@H]1[C@@H]2CC[C@]2(C)C(=O)CC[C@@H]12	16000 nM	–	–	–	–
C[C@]12CC/C(=N\OCCN)C[C@@H]1C(=C(F)F)C[C@@H]1[C@@H]2CC[C@]2(C)C(=O)CC[C@@H]12	190 nM	–	–	–	–
C/C=C1\C[C@@H]2[C@H](CC[C@]3(C)C(=O)CC[C@@H]23)[C@@]2(C)CC/C(=N\OCCN)C[C@H]12	1100 nM	–	–	–	–
C[C@]12CC/C(=N\OCCN)C[C@@H]1C1(CC1)C[C@@H]1[C@@H]2CC[C@]2(C)C(=O)CC[C@@H]12	850 nM	–	–	–	–
C[C@H]1C[C@@H]2[C@H](CC[C@]3(C)C(=O)CC[C@@H]23)[C@@]2(C)CC/C(=N\OCCN)C[C@H]12.Cl	300 nM	Non-toxic	5.8 µM/g	203%	3.1 µM/g
C=C[C@H]1C[C@@H]2[C@H](CC[C@]3(C)C(=O)CC[C@@H]23)[C@@]2(C)CC/C(=N\OCCN)C[C@H]12	530 nM	–	–	–	–
C#C[C@H]1C[C@@H]2[C@H](CC[C@]3(C)C(=O)CC[C@@H]23)[C@@]2(C)CC/C(=N\OCCN)C[C@H]12.Cl	200 nM	Non-toxic	9.9 µM/g	163%	4.6 µM/g
C[C@@H]1C[C@@H]2[C@H](CC[C@]3(C)C(=O)CC[C@@H]23)[C@@]2(C)CC/C(=N\OCCN)C[C@H]12	6000 nM	–	–	–	–
CO/N=C1\C[C@@H]2[C@H](CC[C@]3(C)C(=O)CC[C@@H]23)[C@@]2(C)CC/C(=N\OCCN)C[C@H]12.Cl	17 nM	Non-toxic	5.8 µM/g	183%	2.4 µM/g
CCO/N=C1\C[C@@H]2[C@H](CC[C@]3(C)C(=O)CC[C@@H]23)[C@@]2(C)CC/C(=N\OCCN)C[C@H]12	1700 nM	–	–	–	–
C[C@]12CC/C(=N\O[C@@H]3CCNC3)C[C@@H]1[C@@H](O[N+](=O)[O-])C[C@@H]1[C@@H]2CC[C@]2(C)C(=O)CC[C@@H]12	380 nM	–	–	–	–
C[C@]12CC/C(=N\OCCN)C[C@@H]1/C(=C/C#N)C[C@@H]1[C@@H]2CC[C@]2(C)C(=O)CC[C@@H]12	1700 nM	–	–	–	–
C[C@H]1C[C@@H]2[C@H](CC[C@]3(C)C(=O)CC[C@@H]23)[C@@]2(C)CC/C(=N\O[C@@H]3CCNC3)C[C@H]12	340 nM	–	–	–	–
C[C@]12CC/C(=N\OCCN)C[C@@H]1[C@@H](CO)C[C@@H]1[C@@H]2CC[C@]2(C)C(=O)CC[C@@H]12.Cl	180 nM	Non-toxic	7.4 µM/g	166%	1.8 µM/g
C[C@]12CC/C(=N\OCCN)C[C@@H]1[C@H](CO)C[C@@H]1[C@@H]2CC[C@]2(C)C(=O)CC[C@@H]12	1600 nM	–	–	–	–
C#C[C@H]1C[C@@H]2[C@H](CC[C@]3(C)C(=O)CC[C@@H]23)[C@@]2(C)CC/C(=N\O[C@@H]3CCNC3)C[C@H]12.Cl	110 nM	Non-toxic	6 µM/g	147%	3.7 µM/g
CC(=O)N[C@H]1C[C@@H]2[C@H](CC[C@]3(C)C(=O)CC[C@@H]23)[C@@]2(C)CC/C(=N\OCCN)C[C@H]12	45000 nM	–	–	–	–
C=C1C[C@@H]2[C@H](CC[C@]3(C)C(=O)CC[C@@H]23)[C@@]2(C)CC/C(=N\O[C@@H]3CCNC3)C[C@H]12	46 nM	–	–	–	–
C[C@]12CC/C(=N\OCCN)C[C@@H]1/C(=C/CO)C[C@@H]1[C@@H]2CC[C@]2(C)C(=O)CC[C@@H]12	770 nM	–	–	–	–
C[C@]12CC/C(=N\O[C@@H]3CCNC3)C[C@@H]1C(=C(F)F)C[C@@H]1[C@@H]2CC[C@]2(C)C(=O)CC[C@@H]12.Cl	21 nM	Non-toxic	18 µM/g	244%	6.7 µM/g
C[C@]12CC/C(=N\O[C@@H]3CCNC3)C[C@@H]1C1(CC1)C[C@@H]1[C@@H]2CC[C@]2(C)C(=O)CC[C@@H]12	220 nM	–	–	–	–
COC[C@H]1C[C@@H]2[C@H](CC[C@]3(C)C(=O)CC[C@@H]23)[C@@]2(C)CC/C(=N\O[C@@H]3CCNC3)C[C@H]12.O=C(O)/C=C/C(=O)O	320 nM	Non-toxic	12 µM/g	201%	6.8 µM/g
CNCCCO/N=C1\CC[C@@]2(C)[C@H](C1)/C(=N/OC)C[C@@H]1[C@@H]2CC[C@]2(C)C(=O)CC[C@@H]12	330 nM	–	–	–	–
CCO[C@H]1C[C@@H]2[C@H](CC[C@]3(C)C(=O)CC[C@@H]23)[C@@]2(C)CC/C(=N\OCCN)C[C@H]12	3100 nM	–	–	–	–
C[C@]12CC/C(=N\O[C@@H]3CCNC3)C[C@@H]1C(=O)C[C@@H]1[C@@H]2CC[C@]2(C)C(=O)CC[C@@H]12	26 nM	–	–	–	–
